{"source": "ChEMBL document CHEMBL1128396", "about": "“Synthesis and biological evaluation of a series of new parenteral optically active 3-[[(N-alkylpyridinium-4'-yl)thio]methyl]-2-oxaisocephems” (1995)", "assay_type_in_all_cases": "functional", "key": {"Streptococcus pneumoniae": {"tested_on": "Streptococcus pneumoniae", "experiment": "In vitro antibacterial activity against clinical isolates Ampicillin-insensitive Streptococcus pneumoniae was determined", "method_in_brief": "(§1)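 2-fold agar dilution on Müller-Hinton agar. Overnight broth cultures were diluted to about 10^6 CFU/mL, and 10^4 CFU/spot was applied to plates with graded drug concentrations. Plates were incubated 18 h at 37 °C.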"}, "Mus musculus [1]": {"tested_on": "Mus musculus", "experiment": "Antibacterial activity was determined against Staphylococcus aureus Smith at a challenge dose of 1.32*10e7 (cells/mouse) administered subcutaneously (value in parentheses indicates 95% CL)", "conditions": "sc", "method_in_brief": "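Cultures were grown overnight at 37 °C in tryptic soy broth (S. aureus, MRSA, E. faecalis) or Müller-Hinton broth (E. coli, S. pneumoniae). Graded doses were given subcutaneously 1 h post-infection.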"}, "Klebsiella pneumoniae": {"tested_on": "Klebsiella pneumoniae", "experiment": "Antibacterial activity was determined against Klebsiella pneumoniae NCTC 9632 (Gram-negative)", "method_in_brief": "as §1"}, "Mus musculus [2]": {"tested_on": "Mus musculus", "experiment": "Antibacterial activity was determined against MRSA 5120 at a challenge dose of 7.6*10e7 (cells/mouse) administered subcutaneously", "conditions": "sc", "method_in_brief": "(§2)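 Cultures were grown overnight at 37 °C in tryptic soy broth (S. aureus, MRSA, E. faecalis) or Müller-Hinton broth (E. coli, S. pneumoniae). Graded doses were given subcutaneously 1 h post-infection. ED50 was calculated by probit from day-7 survival, with 95% confidence limits.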"}, "Staphylococcus aureus [3]": {"tested_on": "Staphylococcus aureus", "experiment": "Antibacterial activity was determined against Methicillin-resistant Staphylococcus aureus (MRSA) 5038 (Gram-positive)"}, "Serratia marcescens": {"tested_on": "Serratia marcescens", "experiment": "Antibacterial activity was determined against Serratia marcescens ATCC 12648 (Gram-negative)", "method_in_brief": "as §1"}, "Mus musculus [4]": {"tested_on": "Mus musculus", "experiment": "Antibacterial activity was determined against Enterococcus faecalis C 0063 at a challenge dose of 7.00*10e7 (cells/mouse) administered subcutaneously", "conditions": "sc", "method_in_brief": "as §2"}, "[5]": {"tested_on": "Staphylococcus epidermidis", "experiment": "Antibacterial activity was determined against Staphylococcus epidermidis ATCC 12228 (Gram-positive)", "method_in_brief": "as §1"}, "Enterococcus faecalis [6]": {"tested_on": "Enterococcus faecalis", "experiment": "Antibacterial activity was determined against Enterococcus faecalis ATCC 21212 (Gram-positive)", "method_in_brief": "as §1"}, "Staphylococcus aureus [7]": {"tested_on": "Staphylococcus aureus", "experiment": "[…] was determined against MRSA 5120"}, "Staphylococcus aureus [8]": {"tested_on": "Staphylococcus aureus", "experiment": "In vitro antibacterial activity against clinical isolates methicillin-resistant Staphylococcus aureus was determined", "method_in_brief": "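2-fold agar dilution on Müller-Hinton agar. Overnight broth cultures were diluted to about 10^6 CFU/mL, and 10^4 CFU/spot was applied to plates with graded drug concentrations.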"}, "Escherichia coli": {"tested_on": "Escherichia coli", "experiment": "Antibacterial activity was determined against Escherichia coli NIHJ JC-2 (Gram-negative)", "method_in_brief": "as §1"}, "Enterococcus faecalis [9]": {"tested_on": "Enterococcus faecalis", "experiment": "In vitro antibacterial activity against clinical isolates Enterococcus faecalis was determined", "method_in_brief": "as §1"}, "Pseudomonas aeruginosa": {"tested_on": "Pseudomonas aeruginosa", "experiment": "Antibacterial activity was determined against Pseudomonas aeruginosa ATCC 10145 (Gram-negative)", "method_in_brief": "as §1"}, "Staphylococcus aureus [10]": {"tested_on": "Staphylococcus aureus", "experiment": "Antibacterial activity was determined against Staphylococcus aureus FDA 209P (Gram-positive)", "method_in_brief": "as §1"}, "Mus musculus [11]": {"tested_on": "Mus musculus", "experiment": "Antibacterial activity was determined against Escherichia coli 29 at a challenge dose of 1.35*10e6 (cells/mouse) administered subcutaneously", "conditions": "sc", "method_in_brief": "as §2"}}, "data": [{"smiles": "CO/N=C(\\C(=O)N[C@@H]1C(=O)N2C(C(=O)[O-])=C(C[n+]3cccc4c3CCC4)CS[C@H]12)c1csc(N)n1", "note": "[CEFPIROME]", "values": [{"measurement": "MIC50", "setting": "Streptococcus pneumoniae", "value": 0.39, "unit": "µg/mL"}, {"measurement": "MIC80", "setting": "Streptococcus pneumoniae", "value": 0.78, "unit": "µg/mL"}, {"measurement": "MIC90", "setting": "Streptococcus pneumoniae", "value": 0.78, "unit": "µg/mL"}, {"measurement": "ED50", "setting": "Mus musculus [1]", "value": 1.72, "unit": "mg/kg"}, {"measurement": "MIC", "setting": "Klebsiella pneumoniae", "value": 0.05, "unit": "µg/mL"}, {"measurement": "ED50", "setting": "Mus musculus [2]", "value": 27.7, "unit": "mg/kg"}, {"measurement": "MIC", "setting": "Staphylococcus aureus [3]", "value": 100, "unit": "µg/mL"}, {"measurement": "MIC", "setting": "Serratia marcescens", "value": 0.2, "unit": "µg/mL"}, {"measurement": "ED50", "setting": "Mus musculus [4]", "value": "> 100", "unit": "mg/kg"}, {"measurement": "MIC", "setting": "[5]", "value": 0.39, "unit": "µg/mL"}, {"measurement": "MIC", "setting": "Enterococcus faecalis [6]", "value": 25, "unit": "µg/mL"}, {"measurement": "MIC", "setting": "Staphylococcus aureus [7]", "value": 50, "unit": "µg/mL"}, {"measurement": "MIC50", "setting": "Staphylococcus aureus [8]", "value": 50, "unit": "µg/mL"}, {"measurement": "MIC80", "setting": "Staphylococcus aureus [8]", "value": 100, "unit": "µg/mL"}, {"measurement": "MIC90", "setting": "Staphylococcus aureus [8]", "value": 100, "unit": "µg/mL"}, {"measurement": "MIC", "setting": "Escherichia coli", "value": 0.05, "unit": "µg/mL"}, {"measurement": "MIC50", "setting": "Enterococcus faecalis [9]", "value": 50, "unit": "µg/mL"}, {"measurement": "MIC80", "setting": "Enterococcus faecalis [9]", "value": 100, "unit": "µg/mL"}, {"measurement": "MIC90", "setting": "Enterococcus faecalis [9]", "value": 100, "unit": "µg/mL"}, {"measurement": "MIC", "setting": "Pseudomonas aeruginosa", "value": 6.25, "unit": "µg/mL"}, {"measurement": "MIC", "setting": "Staphylococcus aureus [10]", "value": 0.39, "unit": "µg/mL"}, {"measurement": "ED50", "setting": "Mus musculus [11]", "value": 0.64, "unit": "mg/kg"}]}]}
